Source: ChEMBL document CHEMBL4266015, “Scaffold Ranking and Positional Scanning Identify Novel Neurite Outgrowth Promoters with Nanomolar Potency” (2018)

test: Induction of neurite outgrowth in rat hippocampal neurons assessed as neurite total length at 250 ng/ml after 48 hrs relative to control; assay type: functional, Hippocampal neurone
Method in brief: (§1)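 E18 rat hippocampal neurons were plated on PDL at 1800 cells/well in NbActive4, adhered 2 h, then treated with compound prediluted in medium at 4× final for 48 h. Cells were fixed, stained for βIII-tubulin, imaged and auto-traced. Mean neurite total length is a percentage of DMSO vehicle wells on the same plate. ML-7 was the positive control and plates with Z-factor >0.5 were accepted.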

First: CC1CCC(CN2C(=S)N(CCCC[C@H]3CNC(C4CCCC4)=N3)C[C@H]2C)CC1 (some centres not stated)
Second: CC(C)C[C@@H]1CN(CCCC[C@H]2CNC(C3CCCC3)=N2)C(=S)N1CC1CCC(C)CC1 (some centres not stated)
The Activity of the first is higher: 257.3% for the first, 238.5% for the second.

Going from `CC1CCC(CN2C(=S)N(CCCC[C@H]3CNC(C4CCCC4)=N3)C[C@H]2c2ccccc2)CC1` (some centres not stated) to `CC(C)CCCCN1C(=S)N(CCCC[C@H]2CNC(CCCCc3ccccc3)=N2)C[C@H]1c1ccccc1`, the Activity falls from 270.8% to 253.9%.

Compared with `CCC(C)CC1=N[C@@H](CCCCN2C[C@@H](CC(C)C)N(CCCCC(C)C)C2=S)CN1` (some centres not stated), `CC(C)CCCCN1C(=S)N(CCCC[C@H]2CNC(CC3CCCC3)=N2)C[C@H]1C` is higher in Activity: 258.7% for the first, 264.8% for the second.

test: Induction of neurite outgrowth in rat hippocampal neurons assessed as neurite total length at 15.625 ng/ml after 48 hrs relative to control; assay type: functional, Hippocampal neurone; method in brief: as §1

Going from `CC1CCC(CN2C(=S)N(CCCC[C@H]3CNC(C4CCCC4)=N3)C[C@H]2C)CC1` (some centres not stated) to `CC(C)C[C@@H]1CN(CCCC[C@H]2CNC(C3CCCC3)=N2)C(=S)N1CC1CCC(C)CC1` (some centres not stated), the Activity rises from 94.61% to 169.9%.

Compared with `CC1CCC(CN2C(=S)N(CCCC[C@H]3CNC(C4CCCC4)=N3)C[C@H]2c2ccccc2)CC1` (some centres not stated), `CC(C)CCCCN1C(=S)N(CCCC[C@H]2CNC(CCCCc3ccccc3)=N2)C[C@H]1c1ccccc1` is lower in Activity: 251% for the first, 113.8% for the second.

Going from `CCC(C)CC1=N[C@@H](CCCCN2C[C@@H](CC(C)C)N(CCCCC(C)C)C2=S)CN1` (some centres not stated) to `CC(C)CCCCN1C(=S)N(CCCC[C@H]2CNC(CC3CCCC3)=N2)C[C@H]1C`, the Activity falls from 122.8% to 113.8%.

test: Induction of neurite outgrowth in rat hippocampal neurons assessed as neurite total length after 48 hrs; assay type: functional, Hippocampal neurone
Method in brief: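 Dissociated E18 rat hippocampal neurons were seeded on PDL-coated plates at 1800 cells/well in NbActive4 and allowed to adhere 2 h. Compounds were prediluted in medium at 4× final and added, then cells were grown 48 h (2 DIV). Wells were fixed, immunostained for βIII-tubulin and imaged by automated tracing. ED200% and ED300% values were linearly interpolated from dose-response curves of mean neurite total length.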

First: CC1CCC(CN2C(=S)N(CCCC[C@H]3CNC(C4CCCC4)=N3)C[C@H]2C)CC1 (some centres not stated)
Second: CC(C)C[C@@H]1CN(CCCC[C@H]2CNC(C3CCCC3)=N2)C(=S)N1CC1CCC(C)CC1 (some centres not stated)
The ED200 of the first is 32-fold higher: 130 nM for the first, 4 nM for the second.

In the case of `CC1CCC(CN2C(=S)N(CCCC[C@H]3CNC(C4CCCC4)=N3)C[C@H]2c2ccccc2)CC1` (some centres not stated), the ED200 is reported as 2 nM.

First: CC1CCC(CN2C(=S)N(CCCC[C@H]3CNC(C4CCCC4)=N3)C[C@H]2C)CC1 (some centres not stated)
Second: CC(C)C[C@@H]1CN(CCCC[C@H]2CNC(C3CCCC3)=N2)C(=S)N1CC1CCC(C)CC1 (some centres not stated)
The ED300 of the first is 11-fold higher: 282 nM for the first, 25 nM for the second.

`CC1CCC(CN2C(=S)N(CCCC[C@H]3CNC(C4CCCC4)=N3)C[C@H]2c2ccccc2)CC1` (some centres not stated) showed an ED300 greater than 520 nM.

test: Induction of neurite outgrowth in rat hippocampal neurons assessed as neurite total length at 125 ng/ml after 48 hrs relative to control; assay type: functional, Hippocampal neurone; method in brief: as §1

Going from `CC1CCC(CN2C(=S)N(CCCC[C@H]3CNC(C4CCCC4)=N3)C[C@H]2C)CC1` (some centres not stated) to `CC(C)C[C@@H]1CN(CCCC[C@H]2CNC(C3CCCC3)=N2)C(=S)N1CC1CCC(C)CC1` (some centres not stated), the Activity rises from 230.7% to 311.6%.

Compared with `CC1CCC(CN2C(=S)N(CCCC[C@H]3CNC(C4CCCC4)=N3)C[C@H]2c2ccccc2)CC1` (some centres not stated), `CC(C)CCCCN1C(=S)N(CCCC[C@H]2CNC(CCCCc3ccccc3)=N2)C[C@H]1c1ccccc1` is lower in Activity: 286.2% for the first, 259.1% for the second.

First: CCC(C)CC1=N[C@@H](CCCCN2C[C@@H](CC(C)C)N(CCCCC(C)C)C2=S)CN1 (some centres not stated)
Second: CC(C)CCCCN1C(=S)N(CCCC[C@H]2CNC(CC3CCCC3)=N2)C[C@H]1C
The Activity of the first is higher: 254% for the first, 213.9% for the second.

test: Induction of neurite outgrowth in rat hippocampal neurons assessed as neurite total length at 31.25 ng/ml after 48 hrs relative to control; assay type: functional, Hippocampal neurone; method in brief: as §1

Compared with `CC1CCC(CN2C(=S)N(CCCC[C@H]3CNC(C4CCCC4)=N3)C[C@H]2C)CC1` (some centres not stated), `CC(C)C[C@@H]1CN(CCCC[C@H]2CNC(C3CCCC3)=N2)C(=S)N1CC1CCC(C)CC1` (some centres not stated) is higher in Activity: 128.3% for the first, 255.4% for the second.

Going from `CC1CCC(CN2C(=S)N(CCCC[C@H]3CNC(C4CCCC4)=N3)C[C@H]2c2ccccc2)CC1` (some centres not stated) to `CC(C)CCCCN1C(=S)N(CCCC[C@H]2CNC(CCCCc3ccccc3)=N2)C[C@H]1c1ccccc1`, the Activity falls from 271.9% to 170.2%.

First: CCC(C)CC1=N[C@@H](CCCCN2C[C@@H](CC(C)C)N(CCCCC(C)C)C2=S)CN1 (some centres not stated)
Second: CC(C)CCCCN1C(=S)N(CCCC[C@H]2CNC(CC3CCCC3)=N2)C[C@H]1C
The Activity of the first is higher: 179.8% for the first, 137.9% for the second.

test: Induction of neurite outgrowth in rat hippocampal neurons assessed as neurite total length at 62.5 ng/ml after 48 hrs relative to control; assay type: functional, Hippocampal neurone; method in brief: as §1

Compared with `CC1CCC(CN2C(=S)N(CCCC[C@H]3CNC(C4CCCC4)=N3)C[C@H]2C)CC1` (some centres not stated), `CC(C)C[C@@H]1CN(CCCC[C@H]2CNC(C3CCCC3)=N2)C(=S)N1CC1CCC(C)CC1` (some centres not stated) is higher in Activity: 168.1% for the first, 253.6% for the second.

Compared with `CC1CCC(CN2C(=S)N(CCCC[C@H]3CNC(C4CCCC4)=N3)C[C@H]2c2ccccc2)CC1` (some centres not stated), `CC(C)CCCCN1C(=S)N(CCCC[C@H]2CNC(CCCCc3ccccc3)=N2)C[C@H]1c1ccccc1` is lower in Activity: 305.6% for the first, 172.4% for the second.

First: CCC(C)CC1=N[C@@H](CCCCN2C[C@@H](CC(C)C)N(CCCCC(C)C)C2=S)CN1 (some centres not stated)
Second: CC(C)CCCCN1C(=S)N(CCCC[C@H]2CNC(CC3CCCC3)=N2)C[C@H]1C
The Activity of the first is higher: 222.6% for the first, 175.9% for the second.

test: Induction of neurite outgrowth in rat hippocampal neurons assessed as neurite total length at 500 ng/ml after 48 hrs relative to control; assay type: functional, Hippocampal neurone; method in brief: as §1

Compared with `CC1CCC(CN2C(=S)N(CCCC[C@H]3CNC(C4CCCC4)=N3)C[C@H]2C)CC1` (some centres not stated), `CC(C)C[C@@H]1CN(CCCC[C@H]2CNC(C3CCCC3)=N2)C(=S)N1CC1CCC(C)CC1` (some centres not stated) is lower in Activity: 322.3% for the first, 263% for the second.

Compared with `CC1CCC(CN2C(=S)N(CCCC[C@H]3CNC(C4CCCC4)=N3)C[C@H]2c2ccccc2)CC1` (some centres not stated), `CC(C)CCCCN1C(=S)N(CCCC[C@H]2CNC(CCCCc3ccccc3)=N2)C[C@H]1c1ccccc1` is lower in Activity: 229.6% for the first, 225.1% for the second.

Compared with `CCC(C)CC1=N[C@@H](CCCCN2C[C@@H](CC(C)C)N(CCCCC(C)C)C2=S)CN1` (some centres not stated), `CC(C)CCCCN1C(=S)N(CCCC[C@H]2CNC(CC3CCCC3)=N2)C[C@H]1C` is higher in Activity: 239.5% for the first, 323.7% for the second.
